Laboratory results: ChEMBL document CHEMBL5316289, “Structure-Based Rational Design of Small α-Helical Peptides with Broad-Spectrum Activity against Multidrug-Resistant Pathogens” (J Med Chem, 2023)
Calls of active or inactive are those of the source. The calls are words filed in the database; no cut-off is given here.

Experiments:
Staphylococcus aureus [1] = assay: Bactericidal activity against methicillin resistant Staphylococcus aureus ATCC BAA 1556 assessed as inhibition of bacterial growth at MIC incubated for 4 hrs by Time kill assay; assay type: functional
Procedure, shortened: (§1)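 Aliquots taken every 30 min for 4 h and plated on agar for viable colony counts. Two independent experiments in triplicate.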

HepaRG [2] = assay: Antiproliferative activity human HepaRG cells assessed as reduction in cell viability at 50 ug/ml incubated for 24 hrs by MTS assay; assay type: functional; settings: dose 50 µg/ml
Procedure, shortened: (§2)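 Cells seeded at 10,000 per well 24 h before treatment. Media: MRC-5 and HEK293 in DMEM with 10% FBS; HepaRG in William's E with GlutaMAX; HEKa in Dermal Cell Basal medium plus keratinocyte growth kit. Peptide at 10–250 μg/mL in triplicate for 24 h, 37 °C, 5% CO2. MTS added for 2 h, then A490 read. Survival is blank-corrected OD as % of untreated control.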

Cell membrane [3] = assay: Disruption of cell membrane in methicillin resistant Staphylococcus aureus ATCC BAA 1556 assessed as cell membrane perturbation at 4 times of MIC measured after 1 hrs by DAPI and PI double staining based fluorescence microscopic analysis
Procedure, shortened: (§3)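 Mid-log cells washed in PBS (10 mM, pH 7.3), 10^7 CFU/mL, treated at MIC and 4× MIC for 1 h. Pelleted and washed, then stained with PI for 15 min at 37 °C in the dark, then DAPI for 15 min at 37 °C in the dark. Untreated controls. Imaged by fluorescence microscopy, 60× oil objective.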

Staphylococcus aureus [4] = assay: Antibacterial activity against methicillin resistant Staphylococcus aureus ATCC BAA 1556 assessed as fold increase in MIC incubated for 24 hrs in presence of K+ ions by CLSI based broth microdilution method; assay type: functional
Procedure, shortened: (§4)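 CLSI broth microdilution. Overnight cultures diluted in cation-adjusted Mueller Hinton broth to 10^6 CFU/mL, mixed 1:1 with 2-fold serial peptide dilutions, 24 h at 37 °C. […] MIC is the lowest concentration inhibiting growth. Three independent assays in triplicate.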

Cell membrane [5] = assay: Disruption of cell membrane in Escherichia coli ATCC BAA-2452 assessed as cell membrane perturbation measured after 1 hrs by PI and DAPI double staining based fluorescence microscopic analysis; assay type: subcellular
Procedure, shortened: (§5)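 Mid-log E. coli ATCC BAA-2452 was washed three times in PBS (10 mM, pH 7.3). Cells at 10^7 CFU/mL were exposed to agent at MIC or 4× MIC for 1 h, then pelleted at 3000g and washed. Staining was PI for 15 min, then DAPI for 15 min, both at 37 °C in the dark. Untreated cells were processed alike. Imaged by fluorescence microscopy with 60× oil objective.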

Escherichia coli [6] = assay: Antibacterial activity against Escherichia coli ATCC 25922 assessed as fold increase in MIC incubated for 24 hrs in presence of Ca2+ ions by CLSI based broth microdilution method; assay type: functional
Procedure, shortened: (§6)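 E. coli MICs by CLSI broth microdilution in cation-adjusted Mueller Hinton broth. […] Inoculum was 10^6 CFU/mL with 2-fold serial peptide dilutions, incubated 24 h at 37 °C. MIC is the lowest concentration inhibiting growth. Three independent assays, each in triplicate.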

HepaRG [7] = assay: Antiproliferative activity human HepaRG cells assessed as reduction in cell viability at 250 ug/ml incubated for 24 hrs by MTS assay; assay type: functional; settings: dose 250 µg/ml; procedure, shortened: as §2
Cell membrane [8] = assay: Disruption of cell membrane in methicillin resistant Staphylococcus aureus ATCC BAA 1556 assessed as increase in PI fluorescence intensity measured after 1 hrs by PI staining based flow cytometric analysis; assay type: subcellular
Procedure, shortened: (§7)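 Mid-log cells grown in Mueller Hinton broth, washed in 10 mM Tris pH 7.4, 10^7 CFU/mL, treated at MIC and 4× MIC for 1 h. Pelleted, washed, PI-stained for 15 min at 37 °C in the dark, then counted by flow cytometry for % PI-positive cells. PBS-treated cells as negative control, 10% Triton X-100 as positive control. Run in triplicate; two-tailed unpaired t-test.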

Staphylococcus aureus [9] = assay: Antibacterial activity against methicillin resistant Staphylococcus aureus ATCC BAA 1556 assessed as fold increase in MIC incubated for 24 hrs in presence of Ca2+ ions by CLSI based broth microdilution method; assay type: functional; procedure, shortened: as §4
MRC5 [10] = assay: Antiproliferative activity human MRC5 cells assessed as reduction in cell viability at 50 ug/ml incubated for 24 hrs by MTS assay; assay type: functional; settings: dose 50 µg/ml; procedure, shortened: as §2
Staphylococcus aureus [11] = assay: Bactericidal activity against methicillin resistant Staphylococcus aureus ATCC BAA 1556 assessed as inhibition of bacterial growth at 4 times of MIC incubated for 4 hrs by Time kill assay; assay type: functional; procedure, shortened: as §1
Cell membrane [12] = assay: Disruption of cell membrane in Escherichia coli ATCC BAA-2452 assessed as cell membrane perturbation at 4 times of MIC measured after 1 hrs by PI and DAPI double staining based fluorescence microscopic analysis; procedure, shortened: as §5
Escherichia coli [13] = assay: Antibacterial activity against Escherichia coli ATCC 25922 assessed as fold increase in MIC incubated for 24 hrs in presence of Mg2+ ions by CLSI based broth microdilution method; assay type: functional; procedure, shortened: as §6
Cell membrane [14] = assay: Disruption of cell membrane in Escherichia coli ATCC BAA-2452 assessed as increase in PI fluorescence intensity measured after 1 hrs by PI staining based flow cytometric analysis
Procedure, shortened: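 Mid-log E. coli ATCC BAA-2452 grown in Mueller Hinton broth, washed thrice and resuspended at 10^7 CFU/mL in 10 mM Tris pH 7.4. […] Controls: PBS (negative) and 10% Triton X-100 (positive). Triplicate; two-tailed unpaired t-test.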

Cell membrane [15] = assay: Disruption of cell membrane in methicillin resistant Staphylococcus aureus ATCC BAA 1556 assessed as cell membrane perturbation measured after 1 hrs by DAPI and PI double staining based fluorescence microscopic analysis; assay type: subcellular; procedure, shortened: as §3
MRC5 [16] = assay: Antiproliferative activity human MRC5 cells assessed as reduction in cell viability at 250 ug/ml incubated for 24 hrs by MTS assay; assay type: functional; settings: dose 250 µg/ml; procedure, shortened: as §2
Escherichia coli [17] = assay: Antibacterial activity against Escherichia coli ATCC 25922 assessed as fold increase in MIC incubated for 24 hrs in presence of NH4+ ions by CLSI based broth microdilution method; assay type: functional; procedure, shortened: as §6
Escherichia coli [18] = assay: Antibacterial activity against Escherichia coli ATCC 25922 assessed as fold increase in MIC incubated for 24 hrs in presence of Na+ ions by CLSI based broth microdilution method; assay type: functional; procedure, shortened: as §6
Staphylococcus aureus [19] = assay: Antibacterial activity against methicillin resistant Staphylococcus aureus ATCC BAA 1556 assessed as fold increase in MIC incubated for 24 hrs in presence of Mg2+ ions by CLSI based broth microdilution method; assay type: functional; procedure, shortened: as §4
Staphylococcus aureus [20] = assay: Antibacterial activity against methicillin resistant Staphylococcus aureus ATCC BAA 1556 assessed as fold increase in MIC incubated for 24 hrs in presence of NH4+ ions by CLSI based broth microdilution method; assay type: functional; procedure, shortened: as §4
[21] = Antiproliferative activity human HEKa cells assessed as reduction in cell viability at 50 ug/ml incubated for 24 hrs by MTS assay; assay type: functional; settings: dose 50 µg/ml; procedure, shortened: as §2
Cell membrane [22] = assay: Disruption of cell membrane in methicillin resistant Staphylococcus aureus ATCC BAA 1556 assessed as increase in PI fluorescence intensity at 4 times of MIC measured after 1 hrs by PI staining based flow cytometric analysis; procedure, shortened: as §7

Substance	inhibition (INH) (Staphylococcus aureus [1]) [%]	Activity (HepaRG [2]) [%]	Activity (Cell membrane [3])	fold change (FC) (Staphylococcus aureus [4])	Activity (Cell membrane [5])	fold change (FC) (Escherichia coli [6])	Activity (HepaRG [7]) [%]	Activity (Cell membrane [8])	fold change (FC) (Staphylococcus aureus [9])	Activity (MRC5 [10]) [%]	inhibition (INH) (Staphylococcus aureus [11]) [%]	Activity (Cell membrane [12])	fold change (FC) (Escherichia coli [13])	Activity (Cell membrane [14])	Activity (Cell membrane [15])	Activity (MRC5 [16]) [%]	fold change (FC) (Escherichia coli [17])	fold change (FC) (Escherichia coli [18])	fold change (FC) (Staphylococcus aureus [19])	fold change (FC) (Staphylococcus aureus [20])	also measured
H-RWLRRWLRWWRR-NH2	75	<60	Active	2	Dose-Dependent Effect	2	<30	Dose-Dependent Effect	2	<60	100	Active	2	Dose-Dependent Effect	Dose-Dependent Effect	<30	2	2	2	2	Activity [21]: <60%; Activity (Cell membrane [22]): 75%
H-KWLKKWLKWWKK-NH2	75	>75	Active	2	Dose-Dependent Effect	2	>60	Dose-Dependent Effect	2	>75	100	Active	2	Dose-Dependent Effect	Dose-Dependent Effect	>60	2	2	2	2	Activity [21]: >75%; Activity (Cell membrane [22]): 75%
